Here are results for 2 compounds from publication PMC10337234 (Nature chemical biology, 2023).

One assay deals with HeLa cells. In words: Cell growth inhibition assay. The class given is cell-based, human. The settings on record: 4 days, versus (S)-SKBG-1. The essentials:
(§1)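 Cells were seeded at 5,000 per well for 16 h. They were then given 0.1% DMSO or test compound in 0.1% DMSO (threefold dilutions from 50 μM, eight concentrations) until DMSO controls were confluent: 6 d for 22Rv1, 5 d for MCF7, 4 d for HeLa and HT1080. CellTiterGlo was added for 30 min at room temperature and luminescence read. Signals were normalized to DMSO, with four replicate wells per concentration. EC50 came from a four-parameter variable-slope fit.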

Assay [1] deals with T1, NONO C145 (Homo sapiens, UniProt Q15233).
T1 sequence (Q15233 1-471): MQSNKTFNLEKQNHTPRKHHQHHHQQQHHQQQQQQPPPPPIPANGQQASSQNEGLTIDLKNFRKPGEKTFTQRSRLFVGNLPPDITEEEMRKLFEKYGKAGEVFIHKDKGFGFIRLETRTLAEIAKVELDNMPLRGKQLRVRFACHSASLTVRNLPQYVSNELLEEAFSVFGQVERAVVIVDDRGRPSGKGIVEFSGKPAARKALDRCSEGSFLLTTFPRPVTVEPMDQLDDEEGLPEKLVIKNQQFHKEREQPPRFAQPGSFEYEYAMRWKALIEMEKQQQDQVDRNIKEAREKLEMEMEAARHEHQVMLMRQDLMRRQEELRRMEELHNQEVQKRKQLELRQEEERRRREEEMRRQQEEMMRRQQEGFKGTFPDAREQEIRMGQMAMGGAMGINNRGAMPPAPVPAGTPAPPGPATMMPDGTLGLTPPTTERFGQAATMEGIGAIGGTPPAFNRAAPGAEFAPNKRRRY
The class given is binding. The essentials: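 HEK293T cells were seeded at 5 × 10^5 overnight and PEI-transfected with FLAG-tagged WT or C145S NONO, or empty vector, for 48 h. Cells were then given test compound or 0.1% DMSO in situ for 2 h, followed by a cysteine-reactive alkyne probe (20 μM, 1 h, 37 °C). Lysates (2 mg ml–1) were click-conjugated to rhodamine/TAMRA-azide and run on SDS-PAGE. The FLAG-NONO band was quantified by in-gel fluorescence. Four independent experiments gave the IC50.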

Another assay relates to MCF7 cells. Nature of the assay: Cell growth inhibition assay. The class given is cell-based, human. The settings on record: MCF7, 5 days, versus (S)-SKBG-1. The method, boiled down:
as §1

The test system of the next assay is AR-FL mRNA. In words: QuantiGene assay for AR-FL mRNA expression in 22Rv1 cells. The class given is cell-based. The settings on record: Homo sapiens, 22Rv1, 6 h, read-out: IC50 for AR-FL transcript suppression.
A further assay has as its system HT1080 cells. Nature of the assay: Cell growth inhibition assay. It counts as cell-based, human. The settings on record: HT1080, 4 days, versus (S)-SKBG-1. The method, boiled down: as §1
The subject of assay [2] is 22Rv1 cells. Nature of the assay: Cell growth inhibition assay. It counts as cell-based, human. To be noted: 22Rv1, 6 d, versus (S)-SKBG-1. The essentials:
as §1

The subject of another assay is AR-V7 mRNA. In words: QuantiGene assay for AR-V7 mRNA expression in 22Rv1 cells. It counts as cell-based. The settings on record: Homo sapiens, 22Rv1, 6 h, read-out: IC50 for AR-V7 transcript suppression.
The next assay addresses T2, NONO (Homo sapiens, UniProt Q15233).
T2 sequence (Q15233 1-471): T1 sequence (Q15233 1-471)
Nature of the assay: Immunofluorescence of NONO nuclear foci in 22Rv1 cells. To be noted: 20 μM, 1 h to 24 h. The class given is cell-based.

The subject of assay [3] is 22Rv1 cells. Nature of the assay: RNA-seq of sgControl 22Rv1 cells. The class given is cell-based, human. To be noted: 20 μM, 4 h, log2 (fold change) < −0.5, Padj < 0.01, versus (S)-SKBG-1 or DMSO.
Assay [4] has as its target T1, NONO C145. Nature of the assay: Cysteine-directed MS-ABPP, engagement of NONO C145 in 22Rv1 cells. It counts as binding. To be noted: 1 h. The method, boiled down:
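22Rv1 cells were seeded at 2 × 10^6 per 10-cm plate and grown for 48 h. They were treated in situ with 20 μM test compound or DMSO for 1 h, then analysed by cysteine-directed MS-ABPP. Engagement was taken from the DMSO versus compound reactivity ratio, capped at 10 and 0.1. Values are means of three independent experiments, counting cysteines quantified in at least two.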

Some results are limits rather than exact numbers.

What is called IC50 is the concentration needed to halve the response being measured.

For the compound `COc1ccc(CNC(=O)[C@H]2CN(C(=O)CCl)CCN2S(=O)(=O)c2ccc(OC)cc2)cc1` [(R)-SKBG-1], the cell growth effect entry in the assay with HeLa cells, in the assay with MCF7 cells, in the assay on HT1080 cells and with 22Rv1 cells [2] was “stereoselective cell growth impairment” each time. For the same compound, the results for the half-maximal inhibitory concentration (IC50) at NONO C145 [1], with AR-FL mRNA and in the assay on AR-V7 mRNA were 5.7 µM, 2.7 to 5.5 µM and 2.7 to 5.5 µM, respectively. For the same compound, on NONO, the “formation of subnuclear foci of NONO” value is “induced the formation of large subnuclear foci of NONO”. The “number of transcripts substantially and significantly decreased” value in the assay with 22Rv1 cells [3] is reported as ~ 1,000 transcripts. For the same compound, at NONO C145 [4] (read-out: engagement of NONO C145), the inhibition at 20 µM is over 50%.

As for `COc1ccc(CNC(=O)[C@@H]2CN(C(=O)CCl)CCN2S(=O)(=O)c2ccc(OC)cc2)cc1` [(S)-SKBG-1], the “engagement of NONO C145” value on NONO C145 [4] (22Rv1 cells, 20 μM) is “not by the inactive controls”.
